According to ChEMBL document CHEMBL4033790, “Design and Synthesis of Novel Deuterated Ligands Functionally Selective for the γ-Aminobutyric Acid Type A Receptor (GABAAR) α6 Subtype with Improved Metabolic Stability and Enhanced Bioavailability” (J Med Chem, 2018):

What was measured:
[1] = Metabolic stability in human liver microsomes assessed as parent compound remaining at 10 uM after 60 mins by LC-MS analysis; assay type: ADME, microsome; settings: read-out: Stability
Method in brief: (§1)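 The 60 min samples of the microsomal incubation (10 μM compound, human or mouse liver microsomes at 0.5 mg/mL, NADPH regenerating system, 37 °C) were analysed by LC-MS. Detection used SIM mode with dual ESI/APCI ionization, calibrated to the retention times and masses of the parent and its O-demethylated metabolites. Peak intensities were measured.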

Liver = assay: Half life in mouse liver microsomes at 10 uM by LC-MS/MS analysis; assay type: ADME, microsome
Method in brief: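 Compound at 10 μM final was preincubated 5 min at 37 °C with NADPH regenerating system in phosphate buffer, pH 7.4. Human or mouse liver microsomes (0.5 mg/mL protein) were added to start the reaction. Samples were taken at 0 (no microsomes) and 10–60 min and measured by LC-MS/MS against an internal standard. Half-life = 0.693/k, with k the slope of ln peak-area ratio versus time. Three experiments, each in duplicate.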

[2] = Metabolic stability in mouse liver microsomes assessed as parent compound remaining at 10 uM after 60 mins by LC-MS analysis; assay type: ADME, microsome; settings: read-out: Stability; method in brief: as §1
[3] = Drug metabolism in human liver microsomes assessed as CYP450 mediated-O-demethylated 8-chloro-2-(3-hydroxyphenyl)-2H-pyrazolo[4,3-c]quinolin-3(5H)-one metabolite formation after 60 mins by LC-MS analysis; assay type: ADME; settings: 1 h
Method in brief: (§2)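 The 60-min samples from the human or mouse liver microsome incubations (10 µM compound, 0.5 mg/mL protein, NADPH regenerating system, 37 °C, pH 7.4) were run on LC-MS in SIM mode with dual ESI/APCI ionization. The method was calibrated to each component's retention time and mass, and the peak intensities of the parent and O-demethylated metabolites were measured.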

[4] = Drug metabolism in mouse liver microsomes assessed as CYP450 mediated-O-demethylated 8-chloro-2-(3-hydroxyphenyl)-2H-pyrazolo[4,3-c]quinolin-3(5H)-one metabolite formation after 60 mins by LC-MS analysis; assay type: ADME; settings: 1 h; method in brief: as §2
HEK-293T = assay: Cytotoxicity against HEK293T cells assessed as reduction in cell viability up to 400 uM after 48 hrs by CellTiter-Glo assay; assay type: cell-based; settings: human
Method in brief: (§3)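 HEK293T and HepG2 cells grown in high-glucose DMEM with non-essential amino acids, 10 mM HEPES, penicillin/streptomycin and 10% heat-inactivated FBS. Cells were harvested with trypsin and plated; compound was pin-transferred 3 h later. Incubation was 48 h, then CellTiter-Glo luminescence was read. Controls were DMSO (negative) and a cytotoxic aminoketone (positive). Quadruplicates, three independent runs, normalized to controls, nonlinear regression.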

HepG2 = assay: Cytotoxicity against human HepG2 cells assessed as reduction in cell viability up to 400 uM after 48 hrs by CellTiter-Glo assay; assay type: cell-based; settings: hepg2, 48 h; method in brief: as §3
Mus musculus = assay: Neurotoxicity in Swiss Webster mouse assessed as induction of motor impairment at 40 mg/kg administered via oral gavage measured after 10 to 60 mins by rotarod method; assay type: toxicity, organism-based; settings: in vivo
Method in brief: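 Female mice were given a single oral gavage dose of 40 mg/kg, either in 50% PBS/40% propylene glycol/10% DMSO or, for poorly soluble compounds, in 2% polyethylene glycol plus 2.5% hydroxymethyl cellulose. Rotarod performance was tested 10, 30 and 60 min after dosing, with diazepam 5 mg/kg as positive control.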

[5] = biological target: Voltage-gated inwardly rectifying potassium channel KCNH2 (Homo sapiens, UniProt Q12809); assay: Displacement of [3H]-dofetilide from human ERG expressed in HEK cell membranes at >10 uM after 60 to 90 mins by scintillation counting
Sequence of Voltage-gated inwardly rectifying potassium channel KCNH2 (Q12809 whole entry): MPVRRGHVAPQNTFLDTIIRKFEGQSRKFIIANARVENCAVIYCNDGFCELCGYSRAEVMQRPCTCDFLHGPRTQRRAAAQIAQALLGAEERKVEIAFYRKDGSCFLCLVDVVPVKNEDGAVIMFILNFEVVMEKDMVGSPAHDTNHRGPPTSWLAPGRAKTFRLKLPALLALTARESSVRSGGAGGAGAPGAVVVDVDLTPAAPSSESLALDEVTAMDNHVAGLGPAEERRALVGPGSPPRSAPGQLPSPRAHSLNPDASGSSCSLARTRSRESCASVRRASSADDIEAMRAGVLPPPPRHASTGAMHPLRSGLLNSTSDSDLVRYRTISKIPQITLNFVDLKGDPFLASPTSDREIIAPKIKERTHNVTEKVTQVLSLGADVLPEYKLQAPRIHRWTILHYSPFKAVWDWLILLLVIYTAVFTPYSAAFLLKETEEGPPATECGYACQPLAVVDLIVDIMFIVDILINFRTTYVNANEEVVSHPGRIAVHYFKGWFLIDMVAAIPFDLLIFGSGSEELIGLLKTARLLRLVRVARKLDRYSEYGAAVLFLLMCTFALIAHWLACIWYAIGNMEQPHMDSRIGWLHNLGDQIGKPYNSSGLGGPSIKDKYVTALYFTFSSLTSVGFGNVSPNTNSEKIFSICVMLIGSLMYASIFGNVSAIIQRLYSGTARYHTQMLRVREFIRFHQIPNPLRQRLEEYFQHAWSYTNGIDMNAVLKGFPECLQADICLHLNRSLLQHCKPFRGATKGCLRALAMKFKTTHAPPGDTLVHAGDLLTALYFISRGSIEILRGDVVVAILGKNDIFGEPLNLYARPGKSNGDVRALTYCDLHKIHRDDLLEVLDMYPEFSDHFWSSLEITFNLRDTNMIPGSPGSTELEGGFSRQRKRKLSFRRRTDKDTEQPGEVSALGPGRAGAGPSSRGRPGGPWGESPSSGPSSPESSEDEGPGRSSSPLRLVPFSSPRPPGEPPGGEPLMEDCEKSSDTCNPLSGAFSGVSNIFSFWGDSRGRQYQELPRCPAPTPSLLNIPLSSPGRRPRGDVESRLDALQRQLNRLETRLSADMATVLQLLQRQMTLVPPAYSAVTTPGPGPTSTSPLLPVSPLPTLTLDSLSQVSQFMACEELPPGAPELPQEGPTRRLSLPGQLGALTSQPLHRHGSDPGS

[6] = Drug level in human liver microsomes treated with 8-Chloro-2-(3-methoxy-d3-phenyl)-2,5-dihydro-3H-pyrazolo[4,3-c]quinolin-3-one after 60 mins by LC-MS analysis; assay type: ADME; settings: 1 h
[7] = Drug level in mouse liver microsomes treated with 8-Chloro-2-(3-methoxy-d3-phenyl)-2,5-dihydro-3H-pyrazolo[4,3-c]quinolin-3-one after 60 mins by LC-MS analysis; assay type: ADME; settings: 1 h
[8] = Drug metabolism in human liver microsomes assessed as CYP450 mediated-O-demethylated 7-bromo-2-(4-hydroxyphenyl)-2H-pyrazolo[4,3-c]quinolin-3(5H)-one metabolite formation after 60 mins by LC-MS analysis; assay type: ADME; settings: 1 h; method in brief: as §2
[9] = Drug metabolism in mouse liver microsomes assessed as CYP450 mediated-O-demethylated 7-bromo-2-(4-hydroxyphenyl)-2H-pyrazolo[4,3-c]quinolin-3(5H)-one metabolite formation after 60 mins by LC-MS analysis; assay type: ADME; settings: 1 h; method in brief: as §2

Structure (SMILES)	remaining at 1 h, 10 µM [1] [%]	t1/2 (Liver) [h]	remaining at 1 h, 10 µM [2] [%]	Drug metabolism [3]	Drug metabolism [4]	Activity (HEK-293T)	Activity (HepG2)	Activity (Mus musculus)	inhibition (INH) [5]	Drug metabolism [6]	Drug metabolism [7]	Drug metabolism [8]	Drug metabolism [9]
[2H]C([2H])([2H])Oc1cccc(-n2nc3c4cc(Cl)ccc4[nH]cc-3c2=O)c1	93	2.8	76.6	Metabolite_Detected	Metabolite_Detected	Non-Toxic	Non-Toxic	Non-Toxic	Not Active				
O=c1c2c[nH]c3ccc(Cl)cc3c-2nn1-c1cccc(O)c1										Metabolite_Detected	Metabolite_Detected		
[2H]C([2H])([2H])Oc1ccc(-n2nc3c4ccc(Br)cc4[nH]cc-3c2=O)cc1	81.5	2.3	73.8			Non-Toxic	Non-Toxic	Non-Toxic	Not Active			Metabolite_Detected	Metabolite_Detected
